Source: PubChem
In the library only some 2.3% were active in any assay of this set; here they are far more common.
TROY signal inh: blocks TROY-dependent signaling in reporter cells; Q293 LMP1-TROYcd NF-kB luciferase reporter, 4 h; inhibition, % at 10 µM; hit rate 0.98% among 360,000; AID 1347056;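 active = compounds whose plate-normalised and pattern-corrected inhibition of the luciferase reporter signal at the single screening dose is 50% or more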
LGR2 antag: Drosophila LGR2 receptor signaling inhibition; inhibition, % at 9.99 µM; hit rate 0.35% among 380,000; AID 720647; HEK293 LGR2, CRE-luciferase, bursicon-stimulated, 4 h;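 active = drop in luminescence signal, shown as inhibition above about 50% in the replicate tests, limit read from the data, passing the limit was not always enough; inconclusive = probably only some replicates passing the limit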;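 also: agonist challenge used bursicon conditioned medium at about half maximal strength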
FN deposit inh: fibronectin deposition inhibition; hit rate 0.086% among 350,000; inhibition, % at 12.6 µM; AH1F fibroblasts, Alexa488-fibronectin deposition fluorescence, overnight;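 active = mean inhibition across replicates of 30% or more, regardless of how many single replicates reach that level; inconclusive = mean under 30% yet at least half of replicates reach 30%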;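 also: positive control wells lacked labelled fibronectin entirely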
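Material – AH1F fibroblast monolayer, labelled fibronectin deposition · Reagent – labelled fibronectin 24 nM · Timing – 1 h adhesion, overnight exposure · Measured by – fluorescence at 485 nm excitation, 525 nm emission · Read-out – inhibition of fibronectin deposition signal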
EWS-Fli inh: blocks EWS/Fli oncoprotein-driven transcription; A673 NR0B1-luciferase reporter, viability-normalised; inhibition, % at 12.6 µM; hit rate 0.67% among 350,000; AID 651661;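 active = mean inhibition of at least 50% after viability correction, with every replicate also passing that limit; inconclusive = mean reaches 50% but only one of two replicates passes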;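 also: firefly luciferase signal divided by Alamar Blue viability fluorescence both relative to DMSO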
TWEAK Fn14 block: blocks TWEAK-Fn14 interaction in a reporter cell assay | TWEAK-stimulated Fn14 reporter cells, luciferase luminescence, 8 h | inhibition, % at 10 µM | hit rate 2% among 360,000 | AID 1159606; in the data active = inhibition above about 50%
Xi reactivation: reactivates the inactive X chromosome in mouse fibroblasts; XiGFP mouse fibroblasts, % GFP-positive cells imaging, 3 d; cells co-treated with 5-aza-dC sensitizer; scaled so ellipticine positive control = 100%; activation, % at 7.58 µM; hit rate 0.055% among 360,000; AID 743238;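 active = mean normalized replicate activation at least 10% and every replicate at or above 10%; inconclusive = only one of the two criteria met; inactive = mean below 10% and not all replicates reach 10%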;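 also: 0% = median of on-plate neutral control wells and 100% = ellipticine 6 µM median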
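Material: SV40-immortalized XiGFP fibroblast cells, line 68-5-11 | Buffer or medium: DMEM containing 5-aza-dC | Dosing: One concentration, pinned | Times: 3 d treatment, 15 min room-temperature fixation | Controls: Ellipticine 6 µM positive control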
The depositor's hits bear a star.

Screening COc1ccc(C(C)=O)cc1CSc1nnc(Nc2ccc(C)cc2)s1 returned TROY signal inh 29, FN deposit inh -4, EWS-Fli inh 3, TWEAK Fn14 block 63* and Xi reactivation 0.
C#CCOCCOCCOCCNc1nc(N2CCN(C(=O)CCCCCCCCCCNC(=O)[C@H](CCCCN)n3cc(CCO)nn3)CC2)nc(N2CCN(C(=O)CCCCCCCCCCNC(=O)[C@H](CCCN=C(N)N)n3cc(C[C@@H](C)CC)nn3)CC2)n1 was read as TROY signal inh 8 and TWEAK Fn14 block -8.
Screening COc1ccccc1N1CCN(C(=O)c2[nH]c(C(F)(F)F)nc2-c2ccccc2)CC1 returned TROY signal inh 15, LGR2 antag 8, FN deposit inh 6, EWS-Fli inh 72*, TWEAK Fn14 block 12 and Xi reactivation 1.
`O=C(CSc1nc2ccccc2o1)Nc1nc2ccccc2s1` gave TROY signal inh 4 and TWEAK Fn14 block -3.
COc1ccc(NC(=O)Nc2ccc3c(c2)C(=O)N([C@H](C)CO)C[C@@H](C)[C@@H](CN(C)C(=O)Nc2c(C)noc2C)O3)cc1 was read as LGR2 antag -9, EWS-Fli inh -10 and Xi reactivation 0.
`CN1C(=O)c2cc(NC(=O)C3CC3)ccc2OC[C@@H]2O[C@H](CC(=O)NC3CCC3)CC[C@@H]21` gave LGR2 antag -6, FN deposit inh 5, EWS-Fli inh 1 and Xi reactivation 0.
CS(=O)(=O)c1ncc(Cl)c(C(=O)Nc2ccc(N3CCOCC3)cc2)n1 was read as TROY signal inh 22 and TWEAK Fn14 block -12.
Screening Cc1cccc(CN2C(=O)/C(=C\c3ccc(C(=O)NCCN4CCOCC4)cc3)Sc3ccccc32)c1 returned TROY signal inh 62* and TWEAK Fn14 block 41.
`Cc1cc(/C=C2\Cc3ccccc3C2=O)c(C)n1-c1ccccc1` gave TROY signal inh 6, LGR2 antag -7, FN deposit inh -1, EWS-Fli inh 49, TWEAK Fn14 block 54* and Xi reactivation 0.
Screening Nc1[nH]n(-c2ccccc2)c(=O)c1N=Nc1ccc2c(c1)OCO2 returned TROY signal inh -25, LGR2 antag -90, FN deposit inh 8, EWS-Fli inh -81, TWEAK Fn14 block -5 and Xi reactivation 0.
CC(=O)c1c(C(C)=O)c(C)n(NC(=O)c2ccncc2)c1C was read as TWEAK Fn14 block 53*.
`Cc1ccc2nc(NCC(=O)O)nc(-c3ccccc3)c2c1` gave TROY signal inh -1 and TWEAK Fn14 block 32.
`CC(=O)Nc1cccc(-c2ccnc3c2CC(C)(C(=O)Nc2cccc(OC(F)(F)F)c2)O3)c1` (stereo unspecified) gave TROY signal inh 42, LGR2 antag 16, FN deposit inh 18, EWS-Fli inh 52*, TWEAK Fn14 block 16 and Xi reactivation 0.
For O=C(Nc1cc(F)ccc1F)N1C[C@H]2[C@@H](c3ccccc31)[C@@H](CO)N2Cc1cccnc1 the results were LGR2 antag 0, EWS-Fli inh -5 and Xi reactivation 0.
`Cc1ccc(S(=O)(=O)N(C)C[C@@H]2Oc3ccc(NC(=O)CCC(F)(F)F)cc3C(=O)N([C@H](C)CO)C[C@@H]2C)cc1` gave LGR2 antag -5, EWS-Fli inh -3 and Xi reactivation -1.
For CCc1ccc(C(=O)Nc2nc(C)cs2)s1 the results were TROY signal inh 14, LGR2 antag 9, FN deposit inh -2, EWS-Fli inh 42, TWEAK Fn14 block 63* and Xi reactivation 0.
`COc1cccc2cc(S(=O)(=O)c3ccccc3)c(=Nc3ccc4c(c3)OCCO4)oc12` gave TROY signal inh 17, LGR2 antag 0, FN deposit inh 4, TWEAK Fn14 block 78* and Xi reactivation 0.
For CCOc1cc(/C=N/NC(=O)c2nn(C)cc2Br)ccc1OCc1ccccc1Cl the results were TROY signal inh 30, LGR2 antag 8 and TWEAK Fn14 block 57*.
Screening CC(C)NC(=O)N(C)C[C@@H]1OCCCC[C@@H](C)Oc2ccc(NC(=O)Cc3ccccc3)cc2C(=O)N([C@@H](C)CO)C[C@@H]1C returned LGR2 antag -2, FN deposit inh -2 and Xi reactivation 0.
`O=c1oc2cc(OCc3c(F)cccc3Cl)ccc2cc1-c1ccccn1` gave TROY signal inh 10 and TWEAK Fn14 block 29.
Screening COc1ccc(NS(=O)(=O)c2cccc(NC(=O)c3ccc(S(=O)(=O)N4CCCCCC4)cc3)c2)cc1 returned TROY signal inh 45 and TWEAK Fn14 block 70*.
`COc1cc(C2C(C#N)=C(N)N(c3cccnc3)C3=C2C(=O)CCC3)ccc1O` (stereo unspecified) gave TROY signal inh 15, LGR2 antag -2, EWS-Fli inh -1 and TWEAK Fn14 block 21.
`COc1ccc(NC(=O)C2CCCN2S(=O)(=O)c2cccc3nsnc23)c(OC)c1` (stereo unspecified) gave TROY signal inh 3 and TWEAK Fn14 block 70*.
`C[C@H]1CN([C@@H](C)CO)C(=O)c2cccc(NC(=O)Nc3ccccc3)c2O[C@@H]1CN(C)Cc1ccc(-c2ccccc2)cc1` gave LGR2 antag -6, EWS-Fli inh -10 and Xi reactivation 0.
`Cc1ccc(C)c(-n2nnnc2Sc2nnnn2-c2ccccc2)c1` gave TROY signal inh 53*, FN deposit inh 5 and TWEAK Fn14 block 101*.
For COc1ccccc1-c1ccc2c(c1)[C@H]1[C@H](CCN1S(=O)(=O)c1ccccc1OC)[C@@H](CO)N2 the results were LGR2 antag 4, FN deposit inh -36, EWS-Fli inh 4 and Xi reactivation 0.
For CC(C)(C)c1cc(C(=O)NN)n(Cc2ccc(F)cc2)n1 the results were TROY signal inh 3, LGR2 antag 6, FN deposit inh -3, EWS-Fli inh 20, TWEAK Fn14 block 0 and Xi reactivation 7.
For C[C@H](CO)N1C[C@H](C)[C@@H](CN(C)C(=O)Nc2ccc(F)cc2)OCCCC[C@H](C)Oc2ccc(NS(=O)(=O)c3ccccc3)cc2C1=O the results were LGR2 antag -2, EWS-Fli inh 10 and Xi reactivation -1.
For O=C(Nc1ccc2nc3n(c(=O)c2c1)CCCCC3)c1c(F)ccc([N+](=O)[O-])c1F the results were TROY signal inh 86*, LGR2 antag 0, FN deposit inh 17, TWEAK Fn14 block 106* and Xi reactivation 0.
For CC(Oc1ccc(Cl)cc1Cl)c1nc(-c2ccc(NC(=O)c3ccccn3)cc2)no1 (stereo unspecified) the results were TROY signal inh 21, LGR2 antag -10, EWS-Fli inh -30 and TWEAK Fn14 block 53*.
